Screening results as filed in PubChem.
A selection: hits, their analogues and other compounds. The true share with any hit is near 1.3%.
Casp6 inh: inhibitors of human caspase-6; P55212; purified caspase-6, Z-VEID-R110 cleavage fluorescence; inhibition, % at 12.5 µM; actives 0.53% (n = 350,000); AID 686996;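 active = mean inhibition across replicates at least about 35%, with every replicate also reaching that limit, limit read from the data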;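 also: 0% = median of neutral control wells and 100% = no fluorescence left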
Xi reactivation: activators of X-chromosome reactivation in mouse fibroblasts | XiGFP mouse fibroblasts, % GFP-positive cells imaging, 3 d; cells co-treated with 5-aza-dC sensitizer; scaled so ellipticine positive control = 100% | AID 743238 | actives 0.055% (n = 360,000) | activation, % at 7.58 µM;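 active = mean normalized replicate activation at least 10% and every replicate at or above 10%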;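 also: 0% = median of on-plate neutral control wells and 100% = ellipticine 6 µM median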
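Material: SV40-immortalized XiGFP fibroblast cells, line 68-5-11 | Buffer or medium: DMEM containing 5-aza-dC | Dosing: One concentration, pinned | Times: 3 d treatment, 15 min room-temperature fixation | Controls: Ellipticine 6 µM positive control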
AF4-AF9 inh: blocks AF4 peptide binding to human AF9; P42568; AlphaScreen, biotin-AF4 peptide binding to FLAG-AF9; inhibition, % at 10 µM; actives 0.47% (n = 350,000); AID 651704;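 active = every replicate reaching a set inhibition limit, whatever the replicate mean, cut at about 25% in these data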;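 also: 0% = plate neutral control median and 100% = total signal loss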
Target sequence (P42568 whole entry, looked up): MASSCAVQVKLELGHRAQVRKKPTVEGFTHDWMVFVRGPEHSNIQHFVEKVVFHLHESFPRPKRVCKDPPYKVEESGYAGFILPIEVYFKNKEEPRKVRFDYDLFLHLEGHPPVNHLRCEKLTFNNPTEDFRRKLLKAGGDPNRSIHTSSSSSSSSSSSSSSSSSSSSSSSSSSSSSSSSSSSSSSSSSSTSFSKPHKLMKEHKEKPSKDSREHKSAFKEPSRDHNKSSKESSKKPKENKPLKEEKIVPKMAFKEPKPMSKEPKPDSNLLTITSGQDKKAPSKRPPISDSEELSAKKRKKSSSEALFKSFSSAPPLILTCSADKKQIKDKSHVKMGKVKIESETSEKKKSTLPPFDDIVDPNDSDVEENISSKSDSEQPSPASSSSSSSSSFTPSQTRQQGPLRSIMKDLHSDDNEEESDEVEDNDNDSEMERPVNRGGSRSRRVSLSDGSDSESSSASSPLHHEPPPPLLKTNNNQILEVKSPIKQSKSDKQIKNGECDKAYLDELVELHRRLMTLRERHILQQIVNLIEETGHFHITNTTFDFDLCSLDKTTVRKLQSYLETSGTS
S100A4 MyoIIA: inhibitors of human S100A4 binding to myosin IIA peptide; S100A4/TAMRA-MyoIIA peptide fluorescence polarization; inhibition, % at 10.7 µM; actives 0.14% (n = 360,000); AID 652163; P26447;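 active = mean inhibition of at least 70% across replicates, with every replicate also reaching that level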
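Compound dosing: one dose per compound; test system: human S100A4 monomer with TAMRA-labelled myosin IIA peptide; probe or stimulus: TAMRA-labelled myosin IIA heavy-chain peptide probe, 5 nM; medium: HEPES buffer with Ca2+, pH 7.2; schedule: 5 min incubation before reading; benchmarks: neutral control DMSO, positive control TFP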
RAD52 inh: RAD52 (human) annealing inhibition | P43351 | recombinant RAD52 DNA annealing, FRET fluorescence | inhibition, % at 18.7 µM | actives 0.46% (n = 360,000);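 active = every replicate showing at least 50% inhibition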
RAD54 inh: inhibitors of human RAD54 branch migration; RAD54 Holliday junction branch migration, FAM/BHQ fluorescence; actives 0.14% (n = 360,000); inhibition, % at 10.4 µM; AID 602329;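 active = mean normalized replicate activity at least 40 and at least half of replicates scoring 40 or more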;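 also: 0% = median of neutral control wells and 100% = median of positive control wells; inhibitors cause a drop in the FAM fluorescence signal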
The depositor's hits bear a star; x = not tested or not shown; + = active, no number; ! = not confirmed by another sample.

SMILES	Casp6 inh	Xi reactivation	AF4-AF9 inh	S100A4 MyoIIA	RAD52 inh	RAD54 inh
CCn1c(-c2ccccc2)csc1=Nc1ccc(O)cc1	4.6	0.1	48.7*	-0.4	-6.8	x
CCC(Cc1ccccc1)NC(=O)/C=C/c1ccco1 (stereo not given)	11.8	0.0	-0.3	-5.6	-13.6	-5.3
COc1ccc(N2CCN(C(=O)CN3CCN(c4nc(-c5ccc(F)cc5)cs4)CC3)CC2)cc1	2.7	0.1	27.0*	6.8	-7.1	-0.1
C[C@@H]1CN([C@H](C)CO)C(=O)c2cccc(NC(=O)c3ccc(-c4nccs4)cc3)c2O[C@H]1CN(C)C(=O)Nc1ccc2c(c1)OCO2	0.1	-0.6	0.8	-0.6	13.0	2.8
CCC(=O)N1CC[C@@H]2[C@@H](CO)Nc3ccc(-c4ccc(OC)cc4)cc3[C@@H]21	x	0.4	x	x	x	1.6
O=C1OC(c2ccccc2)=N/C1=C\C=C\c1ccccc1[N+](=O)[O-]	5.2	-0.2	-0.4	-1.7	-23.5	x
C[n+]1c2n(c3ccccc31)N=C(c1ccc(-c3ccccc3)cc1)CS2	-0.3	0.2	18.6	8.3	70.5*	x
C[C@H]1CCCCO[C@@H](CN(C)Cc2ccc(C(F)(F)F)cc2)[C@@H](C)CN([C@@H](C)CO)C(=O)c2cc(N(C)C)ccc2O1	4.5	-1.1	37.2*	-13.8	3.7	1.7
COc1ccc(NC(=O)N2[C@@H]3CNC[C@H]2C3c2ccc(-c3ccc(F)cc3)cc2)cc1 (stereo not given in full)	2.3	0.0	4.2	0.7	56.7*	x
O=C1C=C(NCc2ccccc2)c2ccccc2C1=O	80.4*	0.0	0.5	9.8	-11.1	x
CCc1nc2c(OCc3ccc(C(=O)OC)cc3)cccn2c1N(C)C(=O)c1ccc(OC)cc1	3.2	0.1	5.6	0.1	-24.9	0.7
Nc1ccc(CC(N)c2csc(Nc3cc(Oc4ccccc4)ncn3)n2)cc1 (stereo not given)	-3.0	-0.1	25.3*	-1.4	-26.9	-2.1
O=C(N[C@H]1CC[C@H](CCNS(=O)(=O)c2ccc(Cl)cc2)O[C@H]1CO)c1cnccn1	0.8	0.3	-1.6	-12.4	-13.2	-3.1
C[C@H](CO)N1C[C@H](C)[C@H](CN(C)CC2CC2)OCCCC[C@H](C)Oc2ccc(NC(=O)Nc3ccc(C(F)(F)F)cc3)cc2C1=O	-0.8	0.4	13.2	0.1	54.2*	x
COc1ccc2c3c(n(C)c2c1)[C@H](CO)N(C(=O)C1CC1)CC31CN(Cc2ccccc2OC)C1	-0.9	0.0	28.5*	17.9	17.1	x
CO[C@@H]1CN(C)C(=O)c2cc(NS(=O)(=O)CC(F)(F)F)ccc2OC[C@H](C)N(CC2CCCCC2)C[C@@H]1C	x	0.1	1.3	4.4	5.8	-23.3
O=C1C=C(Nc2cccnc2)c2ccccc2C1=O	95.9*	0.4	-1.0	5.8	-13.8	x
C[C@@H]1CCCCO[C@H](CN(C)S(=O)(=O)c2ccc(F)cc2)[C@H](C)CN([C@@H](C)CO)C(=O)c2cc(NC(=O)CCCN(C)C)ccc2O1	0.1	0.2	5.0	7.1	18.5	6.4
CCc1nc(N2[C@@H](C#N)[C@@H](c3ccccc3-c3ccc(F)cc3)[C@@H]2CO)sc1C	0.7	0.0	5.5	2.5	-4.2	x
c1ccc(CCNc2nc(-c3ccccn3)nc3ccccc23)cc1	-2.4	25.5*	14.1	-3.2	-1.7	20.8
CC(=O)N1C[C@H]2[C@@H](c3ccccc31)[C@@H](CO)N2S(=O)(=O)c1ccccc1	-0.8	0.0	2.1	11.4	-8.6	-9.9
COc1ccc(-c2ccc(C3[C@H]4CNC[C@@H]3N4C(=O)Nc3ccc(C(F)(F)F)cc3)cc2)cc1 (stereo not given in full)	1.3	0.0	-0.2	-12.5	65.9*!	x
CCCCCCSc1ccc([C@@H]2[C@H]3C(=O)N(CC)C(=O)[C@H]3[C@]3(C(=O)OC)CCCCN23)cc1OC	0.1	0.3	47.5*	-11.4	-195.0	-14.6
Cc1noc(C)c1S(=O)(=O)Nc1ccc2c(c1)C(=O)N([C@H](C)CO)C[C@H](C)[C@H](CN(C)S(=O)(=O)c1ccc(F)cc1)OCCCC[C@@H](C)O2	2.2	0.0	-1.4	-6.6	80.8*	-4.9
CC(=O)Nc1sc2c(c1-c1nc3ccccc3s1)CCN(C(C)C)C2	x	x	x	x	x	77.6*
CCN(CC)c1ccc(/C=N/n2nnnc2N)c(O)c1	x	x	x	x	x	-8.6
O=C(O)CCc1ccc(S(=O)(=O)Nc2cc(C(F)(F)F)ccc2N2CCCC2)cc1	67.2*	-0.1	1.7	-4.9	-11.4	-1.1
